In ChEMBL document CHEMBL4261586, “Conjugation of a 5-nitrofuran-2-oyl moiety to aminoalkylimidazoles produces non-toxic nitrofurans that are efficacious in vitro and in vivo against multidrug-resistant Mycobacterium tuberculosis” (Eur J Med Chem, 2018):
Values after ≈ are worked out from the molar mass of the structure shown.

Key:
[1] = tested on: Mycobacterium tuberculosis; test: Antimycobacterial activity against Mycobacterium tuberculosis H37Rv after 7 days by resazurin microtitre plate assay; assay type: functional; conditions: 168 h
Procedure, shortened: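 REMA in Middlebrook 7H9 with OADC. Three-week culture vortexed with glass beads, adjusted to 1.0 McFarland (about 3×10⁸ bacteria/mL) and diluted 20-fold. Final concentrations 1.6–200 via 2-fold dilutions; growth control plus 1% ([…] diluted) control. 7 days at 35 °C, then 0.01% resazurin for 18 h; fluorescence ex 520/em 590 nm. MIC taken where fluorescence plateaued or matched the 1% control (t-test).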

[2] = tested on: Mycobacterium tuberculosis; test: Antitubercular activity against Mycobacterium tuberculosis H37Rv infected in C57BL/6 mouse assessed as tubercular foci index at 20 mg/kg, po administered via gavage over 42 days (excluding weekends) (reference value: 23.6 +/- 0.09); assay type: functional
[3] = tested on: Mycobacterium tuberculosis; test: Antitubercular activity against Mycobacterium tuberculosis H37Rv infected in C57BL/6 mouse assessed as lung mass index at 20 mg/kg, po administered via gavage over 42 days (excluding weekends) (reference value: 2.28 +/- 0.1); assay type: functional
[4] = tested on: Mycobacterium tuberculosis; test: Antitubercular activity against Mycobacterium tuberculosis H37Rv infected in C57BL/6 mouse assessed as colony forming units per lung mass unit at 20 mg/kg, po administered via gavage over 42 days (excluding weekends) (reference value: 169.1 +/- 11.83 x 10^3); assay type: functional
Acinetobacter baumannii = test: Antibacterial activity against Acinetobacter baumannii assessed as diameter of inhibition zone measured after 18 hrs by Kirby-Bauer disk diffusion test; assay type: functional
Mus musculus [5] = test: Toxicity in C57BL6 mouse assessed as heart mass quotient at 700 to 1100 mg/kg, po measured after 14 days relative to total body weight; assay type: organism-based; conditions: in vivo, 336 h
Procedure, shortened: (§1)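 Male C57BL6 mice (19.0–22.0 g), quarantined 14 days, 6 per dose group. Single oral gavage of Tween-80 suspension in water at 700–1100 mg/kg in 100 mg/kg steps; controls (7 mice) received 0.01% Tween-80. Lethality, time to death and clinical signs recorded daily for 14 days, then cervical dislocation and necropsy; heart, lung, liver, spleen and left kidney weights expressed relative to body weight. LD50 calculated by formula from dead/total counts.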

Mus musculus [6] = test: Toxicity in C57BL6 mouse assessed as body mass at 700 to 1100 mg/kg, po measured after 14 days (reference value: 22.9 +/- 0.32 g); assay type: organism-based; conditions: in vivo, 336 h; procedure, shortened: as §1
Mus musculus [7] = test: Toxicity in C57BL6 mouse assessed as lethality at 1100 mg/kg, po measured daily over 14 days of treatment; assay type: organism-based; conditions: in vivo, 336 h; procedure, shortened: as §1
Mus musculus [8] = test: (§2) Toxicity in po dosed C57BL6 mouse assessed as lethality measured daily over 14 days of treatment; assay type: organism-based; conditions: mouse, in vivo, 336 h; procedure, shortened: as §1
[9] = as §2; assay type: organism-based; conditions: C57BL6, mouse, in vivo; procedure, shortened: as §1
Enterococcus faecium = test: Antibacterial activity against Enterococcus faecium assessed as diameter of inhibition zone after 18 hrs by Kirby-Bauer disk diffusion test; assay type: functional
Klebsiella pneumoniae = test: Antibacterial activity against Klebsiella pneumoniae assessed as diameter of inhibition zone measured after 18 hrs by Kirby-Bauer disk diffusion test; assay type: functional
Mus musculus [10] = test: Toxicity in C57BL6 mouse assessed as lung mass quotient at 700 to 1100 mg/kg, po measured after 14 days relative to total body weight; assay type: organism-based; conditions: in vivo, 336 h; procedure, shortened: as §1
Mus musculus [11] = test: Toxicity in C57BL6 mouse assessed as liver mass quotient at 700 to 1100 mg/kg, po measured after 14 days relative to total body weight; assay type: organism-based; conditions: in vivo, 336 h; procedure, shortened: as §1
Mus musculus [12] = test: Toxicity in C57BL6 mouse assessed as left kidney mass quotient at 700 to 1100 mg/kg, po measured after 14 days relative to total body weight; assay type: organism-based; conditions: in vivo, 336 h; procedure, shortened: as §1
Klebsiella aerogenes = test: Antibacterial activity against Enterobacter aerogenes assessed as diameter of inhibition zone measured after 18 hrs by Kirby-Bauer disk diffusion test; assay type: functional
Mus musculus [13] = test: Toxicity in C57BL6 mouse assessed as brain mass quotient at 700 to 1100 mg/kg, po measured after 14 days relative to total body weight; assay type: organism-based; conditions: in vivo, 336 h
Mus musculus [14] = test: Toxicity in C57BL6 mouse assessed as lethality at 700 mg/kg, po measured daily over 14 days of treatment; assay type: organism-based; conditions: in vivo, 336 h; procedure, shortened: as §1
Mus musculus [15] = test: Toxicity in C57BL6 mouse assessed as spleen mass quotient at 700 to 1100 mg/kg, po measured after 14 days relative to total body weight; assay type: organism-based; conditions: in vivo, 336 h; procedure, shortened: as §1
Staphylococcus aureus = test: Antibacterial activity against Staphylococcus aureus assessed as diameter of inhibition zone after 18 hrs by Kirby-Bauer disk diffusion test; assay type: functional
Pseudomonas aeruginosa = test: Antibacterial activity against Pseudomonas aeruginosa assessed as diameter of inhibition zone measured after 18 hrs by Kirby-Bauer disk diffusion test; assay type: functional

## Cc1cnc(CCNC(=O)c2ccc([N+](=O)[O-])o2)n1C1CCC1
[1]
  MIC: 6.2 µg/mL (≈ 19.5 µM)

## Cc1cnc(CCNC(=O)c2ccc([N+](=O)[O-])o2)n1C1CCCCCCC1
[1]
  MIC: 25 µg/mL (≈ 66.8 µM)

## Cc1cnc(-c2ccccc2)n1CC1CCN(C(=O)c2ccc([N+](=O)[O-])o2)C1 (configuration not stated)
[1]
  MIC: 6.2 µg/mL (≈ 16.3 µM)

## Cc1cnc(C)n1C1CCCN(C(=O)c2ccc([N+](=O)[O-])o2)C1 (configuration not stated)
[1]
  MIC: 100 µg/mL (≈ 314 µM)

## CC[C@@H](CO)NCCN[C@@H](CC)CO [ETHAMBUTOL]
[2]
  Activity_index: 2.65
[3]
  Activity_index: 1.61
[4]
  Activity: 85.32 ×10³ CFU

## Cc1cnc(-c2cccnc2)n1CCC1CCN(C(=O)c2ccc([N+](=O)[O-])o2)CC1
[1]
  MIC: 100 µg/mL (≈ 244 µM)

## Cc1cnc(Cc2ccccc2)n1CCNC(=O)c1ccc([N+](=O)[O-])o1
[1]
  MIC: 50 µg/mL (≈ 141 µM)

## CCCn1c(C)cnc1C1CN(C(=O)c2ccc([N+](=O)[O-])o2)C1
Acinetobacter baumannii
  diameter of the inhibition zone (DIZ): 25 mm
Mus musculus [5]
  fold change (FC): 0.34
Mus musculus [6]
  Activity: 22.32 g
[2]
  Activity_index: 2.7
Mus musculus [7]
  Activity: Toxic
Mus musculus [8]
  LD16: 287.5 mg/kg
  LD84: 1037.5 mg/kg
  LD100: 1100 mg/kg
[9]
  LD50 at 336 h: 900 mg/kg
[1]
  MIC: 1.6 µg/mL (≈ 5.03 µM)
Enterococcus faecium
  diameter of the inhibition zone (DIZ): 0 mm
Klebsiella pneumoniae
  diameter of the inhibition zone (DIZ): 0 mm
Mus musculus [10]
  fold change (FC): 0.48
Mus musculus [11]
  fold change (FC): 4.49
Mus musculus [12]
  fold change (FC): 0.39
Klebsiella aerogenes
  diameter of the inhibition zone (DIZ): 19 mm
Mus musculus [13]
  fold change (FC): 1.11
Mus musculus [14]
  Activity: Non-Toxic
[3]
  Activity_index: 1.62
Mus musculus [15]
  fold change (FC): 0.23
Staphylococcus aureus
  diameter of the inhibition zone (DIZ): 15 mm
Pseudomonas aeruginosa
  diameter of the inhibition zone (DIZ): 0 mm
[4]
  Activity: 85.9 ×10³ CFU

## O=C(O)c1cn(C2CC2)c2cc(N3CCNCC3)c(F)cc2c1=O [CIPROFLOXACIN]
Acinetobacter baumannii
  diameter of the inhibition zone (DIZ): 31 mm
Enterococcus faecium
  diameter of the inhibition zone (DIZ): 25 mm
Klebsiella pneumoniae
  diameter of the inhibition zone (DIZ): 26 mm
Klebsiella aerogenes
  diameter of the inhibition zone (DIZ): 26 mm
Staphylococcus aureus
  diameter of the inhibition zone (DIZ): 27 mm

## Cc1cnc(C)n1C1CCN(C(=O)c2ccc([N+](=O)[O-])o2)C1 (configuration not stated)
[1]
  MIC: 3.1 µg/mL (≈ 10.2 µM)

## Cc1cnc(CC2CCN(C(=O)c3ccc([N+](=O)[O-])o3)C2)n1CC1CC1 (configuration not stated)
[1]
  MIC: 6.2 µg/mL (≈ 17.3 µM)

## Cc1cnc(C)n1C1CCN(C(=O)c2ccc([N+](=O)[O-])o2)CC1
[1]
  MIC: > 100 µg/mL

## COCCn1c(C)cnc1CC1CCN(C(=O)c2ccc([N+](=O)[O-])o2)CC1
[1]
  MIC: > 100 µg/mL

## Cc1cnc(C2CCCO2)n1CC1CCN(C(=O)c2ccc([N+](=O)[O-])o2)CC1 (configuration not stated)
[1]
  MIC: 50 µg/mL (≈ 129 µM)
